pIC50: −log10 of the molar value. Bounds are passed on as bounds.

This experiment has as its target T1, Nuclear factor NF-kappa-B p105 subunit (Homo sapiens, UniProt P19838).
T1 sequence (P19838 whole entry): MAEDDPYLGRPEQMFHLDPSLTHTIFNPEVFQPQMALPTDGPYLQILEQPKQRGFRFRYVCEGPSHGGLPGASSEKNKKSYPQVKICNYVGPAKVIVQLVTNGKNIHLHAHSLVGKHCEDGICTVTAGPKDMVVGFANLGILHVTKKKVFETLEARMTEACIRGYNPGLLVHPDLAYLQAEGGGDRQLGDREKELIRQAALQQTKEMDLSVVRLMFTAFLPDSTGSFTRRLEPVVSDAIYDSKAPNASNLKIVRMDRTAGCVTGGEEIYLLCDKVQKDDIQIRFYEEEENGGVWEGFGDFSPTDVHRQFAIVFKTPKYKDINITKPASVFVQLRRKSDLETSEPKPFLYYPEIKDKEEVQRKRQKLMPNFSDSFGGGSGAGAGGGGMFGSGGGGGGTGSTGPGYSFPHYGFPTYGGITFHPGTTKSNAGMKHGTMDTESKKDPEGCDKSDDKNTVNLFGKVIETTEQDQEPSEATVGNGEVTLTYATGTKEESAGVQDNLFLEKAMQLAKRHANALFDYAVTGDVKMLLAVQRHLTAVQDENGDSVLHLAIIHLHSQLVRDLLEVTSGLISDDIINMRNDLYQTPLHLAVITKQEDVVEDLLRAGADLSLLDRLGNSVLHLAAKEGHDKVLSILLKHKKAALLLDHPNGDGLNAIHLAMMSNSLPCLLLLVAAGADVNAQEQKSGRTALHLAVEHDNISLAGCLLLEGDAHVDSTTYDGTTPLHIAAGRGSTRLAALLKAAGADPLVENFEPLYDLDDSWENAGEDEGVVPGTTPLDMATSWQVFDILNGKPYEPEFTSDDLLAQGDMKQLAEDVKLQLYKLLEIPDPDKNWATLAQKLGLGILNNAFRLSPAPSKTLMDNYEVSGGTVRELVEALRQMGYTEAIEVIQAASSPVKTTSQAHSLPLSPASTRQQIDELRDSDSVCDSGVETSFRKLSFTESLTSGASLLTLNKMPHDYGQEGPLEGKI
Kind of experiment: In vitro inhibitory activity against human Jurkat T-Cells stably transfected with an Nuclear factor kappa B transcription factor. An outline of the steps:
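Jurkat T-cells stably carrying NF-κB site (MHC promoter) on minimal SV-40 promoter driving luciferase, plated 1 × 10^6 cells/mL in 10% Serum-Plus 18 h prior. Compound in 0.2% DMSO/H2O added 0.5 h at 37 °C; induced with PMA 50 ng/mL and PHA 1 μg/mL, 5 h at 37 °C. Lysate luminescence read; IC50 = concentration halving luciferase versus control.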
Consider `Nc1ncc(C(=O)Nc2cc(Cl)cc(Cl)c2)c(C(F)(F)F)n1` [2-Amino-4-trifluoromethyl-pyrimidine-5-carboxylic acid (3,5-dichloro-phenyl)-amide], for which the pIC50 is under 5.00.

As for `O=C(Nc1cc(Cl)cc(Cl)c1)c1cnc(NCc2ccccc2)nc1C(F)(F)F` [2-Benzylamino-4-trifluoromethyl-pyrimidine-5-carboxylic acid (3,5-dichloro-phenyl)-amide], the pIC50 is under 5.00.

Molecule `CCCCNc1ncc(C(=O)Nc2cc(Cl)cc(Cl)c2)c(C(F)(F)F)n1` [2-Butylamino-4-trifluoromethyl-pyrimidine-5-carboxylic acid (3,5-dichloro-phenyl)-amide] had a pIC50 of under 5.00.

As for `O=C(Nc1cc(Cl)nc(Cl)n1)c1cnc(Cl)nc1C(F)(F)F` [2-Chloro-4-trifluoromethyl-pyrimidine-5-carboxylic acid (2,6-dichloro-pyrimidin-4-yl)-amide], the negative logarithm of the IC50 (pIC50) was 6.10.

`Cc1cccc(C)c1NC(=O)c1cnc(Cl)nc1C(F)(F)F` [2-Chloro-4-trifluoromethyl-pyrimidine-5-carboxylic acid (2,6-dimethyl-phenyl)-amide] gave a pIC50 of under 5.00.

With `O=C(Nc1cc(Cl)c(Cl)c(Cl)c1)c1cnc(Cl)nc1C(F)(F)F` [2-Chloro-4-trifluoromethyl-pyrimidine-5-carboxylic acid (3,4,5-trichloro-phenyl)-amide], the negative logarithm of the IC50 (pIC50) is 6.05.

For `O=C(Nc1cc(C(F)(F)F)cc(C(F)(F)F)c1)c1cnc(Cl)nc1C(F)(F)F` [2-Chloro-4-trifluoromethyl-pyrimidine-5-carboxylic acid (3,5-bis-trifluoromethyl-phenyl)-amide], the pIC50 was 7.30.

For the molecule `O=C(Nc1cc(Cl)cc(Cl)c1)c1cnc(Cl)nc1C(F)(F)F` [2-Chloro-4-trifluoromethyl-pyrimidine-5-carboxylic acid (3,5-dichloro-phenyl)-amide], the pIC50 was 6.30.

In turn, `CN(C(=O)c1cnc(Cl)nc1C(F)(F)F)c1cc(Cl)cc(Cl)c1` [2-Chloro-4-trifluoromethyl-pyrimidine-5-carboxylic acid (3,5-dichloro-phenyl)-methyl-amide] gave a pIC50 of 5.64.

With `COc1cc(NC(=O)c2cnc(Cl)nc2C(F)(F)F)cc(OC)c1` [2-Chloro-4-trifluoromethyl-pyrimidine-5-carboxylic acid (3,5-dimethoxy-phenyl)-amide], the pIC50 was 5.92.

As to `CCCCNC(=O)c1cc(NC(=O)c2cnc(Cl)nc2C(F)(F)F)cc(C(F)(F)F)c1` [2-Chloro-4-trifluoromethyl-pyrimidine-5-carboxylic acid (3-butylcarbamoyl-5-trifluoromethyl-phenyl)-amide], the negative logarithm of the IC50 (pIC50) is under 5.00.

In turn, `NC(=O)c1cc(NC(=O)c2cnc(Cl)nc2C(F)(F)F)cc(C(F)(F)F)c1` [2-Chloro-4-trifluoromethyl-pyrimidine-5-carboxylic acid (3-carbamoyl-5-trifluoromethyl-phenyl)-amide] gave a pIC50 of 5.30.

Turning to `Cc1cc(NC(=O)c2cnc(Cl)nc2C(F)(F)F)on1` [2-Chloro-4-trifluoromethyl-pyrimidine-5-carboxylic acid (3-methyl-isoxazol-5-yl)-amide], the pIC50 is 5.40.

For `O=C(Nc1ccc(C(F)(F)F)cc1)c1cnc(Cl)nc1C(F)(F)F` [2-Chloro-4-trifluoromethyl-pyrimidine-5-carboxylic acid (4-trifluoromethyl-phenyl)-amide], the pIC50 is 6.42.

Consider `Cc1ccc(NC(=O)c2cnc(Cl)nc2C(F)(F)F)s1` [2-Chloro-4-trifluoromethyl-pyrimidine-5-carboxylic acid (5-methyl-thiophen-2-yl)-amide], for which the pIC50 was 5.64.

For the molecule `O=C(c1cnc(Cl)nc1C(F)(F)F)N(Cc1ccccc1)c1cc(Cl)cc(Cl)c1` [2-Chloro-4-trifluoromethyl-pyrimidine-5-carboxylic acid benzyl-(3,5-dichloro-phenyl)-amide], the pIC50 was 5.57.

The molecule `CCCCNC(=O)c1cnc(Cl)nc1C(F)(F)F` [2-Chloro-4-trifluoromethyl-pyrimidine-5-carboxylic acid butylamide] had a pIC50 of under 5.00.

The molecule `O=C(Nc1ccccc1)c1cnc(Cl)nc1C(F)(F)F` [2-Chloro-4-trifluoromethyl-pyrimidine-5-carboxylic acid phenylamide] gave a pIC50 of under 5.00.

In the case of `O=C(Nc1cc(Cl)cc(Cl)c1)c1cnc(NC2CCCCC2)nc1C(F)(F)F` [2-Cyclohexylamino-4-trifluoromethyl-pyrimidine-5-carboxylic acid (3,5-dichloro-phenyl)-amide], the pIC50 is under 5.00.

Turning to `CN(C)c1ncc(C(=O)Nc2cc(Cl)cc(Cl)c2)c(C(F)(F)F)n1` [2-Dimethylamino-4-trifluoromethyl-pyrimidine-5-carboxylic acid (3,5-dichloro-phenyl)-amide], the pIC50 was under 5.00.

On to `O=C(Nc1cc(Cl)cc(Cl)c1)c1cnc(=O)[nH]c1C(F)(F)F` [2-Hydroxy-4-trifluoromethyl-pyrimidine-5-carboxylic acid (3,5-dichloro-phenyl)-amide], for which the negative logarithm of the IC50 (pIC50) is under 5.00.

The molecule `COc1ncc(C(=O)Nc2cc(Cl)cc(Cl)c2)c(C(F)(F)F)n1` [2-Methoxy-4-trifluoromethyl-pyrimidine-5-carboxylic acid (3,5-dichloro-phenyl)-amide] had a negative-log IC50 (pIC50) of under 5.00.

Regarding `O=C(Nc1cc(Cl)cc(Cl)c1)c1cnc(Nc2ccccc2)nc1C(F)(F)F` [2-Phenylamino-4-trifluoromethyl-pyrimidine-5-carboxylic acid (3,5-dichloro-phenyl)-amide], the negative logarithm of the IC50 (pIC50) was under 5.00.

Molecule `O=C(Nc1cc(Cl)cc(Cl)c1)c1cnc(N2CCCCC2)nc1C(F)(F)F` [2-Piperidin-1-yl-4-trifluoromethyl-pyrimidine-5-carboxylic acid (3,5-dichloro-phenyl)-amide] gave a pIC50 of 5.30.

Molecule `CCCCOC(=O)c1cc(NC(=O)c2cnc(Cl)nc2C(F)(F)F)cc(C(F)(F)F)c1` [3-[(2-Chloro-4-trifluoromethyl-pyrimidine-5-carbonyl)-amino]-5-trifluoromethyl-benzoic acid butyl ester] gave a pIC50 of 6.77.

`O=C(OC1CCCCC1)c1cc(NC(=O)c2cnc(Cl)nc2C(F)(F)F)cc(C(F)(F)F)c1` [3-[(2-Chloro-4-trifluoromethyl-pyrimidine-5-carbonyl)-amino]-5-trifluoromethyl-benzoic acid cyclohexyl ester] showed a pIC50 of 5.74.

As for `CCOP(=O)(COC(=O)c1cc(NC(=O)c2cnc(Cl)nc2C(F)(F)F)cc(C(F)(F)F)c1)OCC` [3-[(2-Chloro-4-trifluoromethyl-pyrimidine-5-carbonyl)-amino]-5-trifluoromethyl-benzoic acid diethoxy-phosphorylmethyl ester], the pIC50 was 5.34.

In turn, `CCOC(=O)c1cc(NC(=O)c2cnc(Cl)nc2C(F)(F)F)cc(C(F)(F)F)c1` [3-[(2-Chloro-4-trifluoromethyl-pyrimidine-5-carbonyl)-amino]-5-trifluoromethyl-benzoic acid ethyl ester] showed a negative-log IC50 (pIC50) of 6.55.

The molecule `CCCCCCOC(=O)c1cc(NC(=O)c2cnc(Cl)nc2C(F)(F)F)cc(C(F)(F)F)c1` [3-[(2-Chloro-4-trifluoromethyl-pyrimidine-5-carbonyl)-amino]-5-trifluoromethyl-benzoic acid hexyl ester] showed a pIC50 of 6.21.

In turn, `CCCCCCCCOC(=O)c1cc(NC(=O)c2cnc(Cl)nc2C(F)(F)F)cc(C(F)(F)F)c1` [3-[(2-Chloro-4-trifluoromethyl-pyrimidine-5-carbonyl)-amino]-5-trifluoromethyl-benzoic acid octyl ester] showed a pIC50 of 5.74.

`O=C(Nc1cc(Cl)cc(Cl)c1)c1cncnc1C(F)(F)F` [4-Trifluoromethyl-pyrimidine-5-carboxylic acid (3,5-dichloro-phenyl)-amide] showed a pIC50 of under 5.00.
